Data on five molecules can be found in ChEMBL document CHEMBL4340514, “(2S)-N-2-methoxy-2-phenylethyl-6,7-benzomorphan compound (2S-LP2): Discovery of a biased mu/delta opioid receptor agonist” (Eur J Med Chem, 2019).

In series [1] the target is T1, Delta-type opioid receptor (Homo sapiens, UniProt P41143). The experiment in a line: Agonist activity at Rluc-tagged DOR receptor (unknown origin) expressed in human […] cells co-expressing RGFP-fused to Gbeta1 assessed as increase in DOR/G beta1 protein interaction incubated for 5 mins in presence of coelenterazine by BRET assay. The class given is cell-based. In general terms: Bioluminescence resonance energy transfer reports proximity on the nanometre scale.

For series [2], the target named is T2, Mu-type opioid receptor (Homo sapiens, UniProt P35372). Kind of series: Potency index, ratio of test compounds EC50 to DADLE EC50 for agonist activity at Rluc-tagged MOR receptor (unknown origin) expressed in human […] cells co-expressing RGFP-fused to Gbeta1. The class given is cell-based. The essentials: (§1)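 Enriched plasma membranes (3 µg protein) from SH-SY5Y cells stably co-expressing MOR-RLuc and Gβ1-RGFP, in DPBS. Membranes prepared by Dounce homogenisation in sucrose buffer and differential centrifugation. Coelenterazine 5 µM final; ligands in PBS-BSA 0.01% incubated 5 min at room temperature. Read-out is BRET ratio (510/460 nm). […] At least 5 experiments in duplicate.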

Series [3] has as its target T2, Mu-type opioid receptor. The experiment in a line: Potency index, ratio of test compounds intrinsic activity to DADLE intrinsic activity for agonist activity at Rluc-tagged MOR receptor (unknown origin) expressed in human […] cells co-expressing RGFP-fused to Gbeta1. In kind it is cell-based. The essentials:
as §1

The species named for series [4] is Homo sapiens. Kind of series: Selectivity ratio of agonist activity at Rluc-tagged MOR receptor (unknown origin) expressed in human SH-5YSY cells co-expressing RGFP-fused to Gbeta1 assessed as increase in MOR/G beta1 protein interaction incubated for 5 mins in presence of coelenterazine by BRET assay over Agonist activity at Rluc-tagged DOR receptor (unknown origin) expressed in human […] cells co-expressing RGFP-fused to Gbeta1 assessed as increase in DOR/G beta1 protein interaction incubated for 5 mins in presence of coelenterazine by BRET assay. The class given is cell-based.

Series [5] has as its target T2, Mu-type opioid receptor.
Series [6] addresses Mu-type opioid receptor (Rattus norvegicus, UniProt P33535). The experiment in a line: Displacement of [3H]-DAMGO from MOR in rat brain membranes incubated for 45 mins by liquid scintillation counting. The class given is cell membranes. The essentials:
(§2)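 Rat brain membranes in 50 mM Tris-HCl pH 7.4, incubated 45 min at 35 °C. MOR: 0.4 mg/mL protein with 1 nM [3H]-DAMGO. DOR: 0.5 mg/mL protein with 2 nM [3H]-DPDPE. Filtered and counted by liquid scintillation. Ki from nonlinear regression of a logistic fit. Three experiments in duplicate.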

Series [7] addresses Delta-type opioid receptor (Rattus norvegicus, UniProt P33533). The experiment in a line: Displacement of [3H]DPDPE from DOR in rat brain membranes incubated for 45 mins by liquid scintillation counting. In kind it is cell membranes. A digest of the protocol: as §2
Series [8] has as its target Kappa-type opioid receptor (Cavia porcellus, UniProt P41144). The experiment in a line: Displacement of [3H]-U69,593 from KOR in guinea pig brain membranes incubated for 30 mins by liquid scintillation counting. The class given is cell membranes. A digest of the protocol:
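Guinea pig brain membranes (0.5 mg/mL) incubated 30 min at 30 °C with 1 nM [3H]-(+)-U69,593. Filtered and counted by liquid scintillation. Ki from nonlinear regression of a logistic fit. Three experiments in duplicate.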
On the technique in general: Loss of bound radioactivity is the signal in a displacement assay; it reports binding, not function.

The species entered for series [9] is Rattus norvegicus. Kind of series: Selectivity ratio of Ki for DOR in rat brain membranes to Ki for MOR in rat brain membranes. In kind it is cell membranes. A digest of the protocol:
as §2

A short description of series [10]: Selectivity ratio of Ki for KOR in guinea pig brain membranes to Ki for MOR in rat brain membranes. In kind it is cell membranes.
The target in series [11] is T1, Delta-type opioid receptor. The experiment in a line: Agonist activity at Rluc-tagged DOR receptor (unknown origin) expressed in human […] cells co-expressing RGFP-fused to beta-arrestin-2 assessed as increase in DOR/beta-arrestin-2 protein interaction incubated for 5 mins in presence of coelenterazine by BRET assay. The class given is cell-based.
Series [12] addresses T2, Mu-type opioid receptor. The experiment in a line: Potency index, ratio of test compounds EC50 to DADLE EC50 for agonist activity at Rluc-tagged MOR receptor (unknown origin) expressed in human […] cells co-expressing RGFP-fused to beta-arrestin-2. The class given is cell-based. The essentials:
(§3)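 Whole SH-SY5Y cells stably co-expressing MOR-RLuc and β-arrestin 2-RGFP, plated 24 h before at 100,000 cells/well, in PBS with 0.5 mM MgCl2 and 0.9 mM CaCl2. Coelenterazine 5 µM final, added 15 min before reading; ligands incubated 5 min at room temperature. Read-out is BRET ratio (510/460 nm).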

Series [13] has as its target T2, Mu-type opioid receptor. The experiment in a line: Potency index, ratio of test compounds intrinsic activity to DADLE intrinsic activity for agonist activity at Rluc-tagged MOR receptor (unknown origin) expressed in human […] cells co-expressing RGFP-fused to beta-arrestin-2. The class given is cell-based. A digest of the protocol: as §3
Series [14] addresses T2, Mu-type opioid receptor. The experiment in a line: Bias factor, change in deltalog(Tau/KA) for agonist activity at Rluc-tagged MOR receptor (unknown origin) expressed in human […] cells co-expressing RGFP-fused to Gbeta1 assessed as increase in MOR/G beta1 protein interaction incubated for 5 mins in presence of coelenterazine by BRET assay to deltalog(Tau/KA) for agonist activity at Rluc-tagged MOR receptor (unknown origin) expressed in human […] cells co-expressing RGFP-fused to MOR/beta-arrestin-2 assessed as increase in beta-arrestin-2 protein interaction incubated for 5 mins in presence of coelenterazine by BRET assay. The class given is cell-based.

Series [15] deals with T2, Mu-type opioid receptor. The experiment in a line: Potency index, ratio of test compounds pEC50 to DADLE pEC50 for agonist activity at Rluc-tagged MOR receptor (unknown origin) expressed in human […] cells co-expressing RGFP-fused to Gbeta1. In kind it is cell-based.
Series [16] deals with T2, Mu-type opioid receptor. Kind of series: Potency index, ratio of test compounds pEC50 to DADLE pEC50 for agonist activity at Rluc-tagged MOR receptor (unknown origin) expressed in human […] cells co-expressing RGFP-fused to beta-arrestin-2. The class given is cell-based.
Series [17] is described as follows: Toxicity in Swiss CB1 mouse assessed as locomotor activity at 0.5 to 3.0 mg/kg, ip after 30 to 180 mins. The class given is organism-based. The settings on record: in vivo.
The nature of series [18]: Toxicity in Swiss CB1 mouse assessed as sedation at 0.5 to 3.0 mg/kg, ip after 30 to 180 mins. The class given is organism-based. The conditions noted are these: in vivo.
Series [19] deals with Mus musculus. Kind of series: Antinociceptive activity in ip dosed Swiss CB1 mouse after 30 to 180 mins by radiant heat tail-flick method. The class given is functional. A digest of the protocol:
(§4)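 Male Swiss CB1 mice (25-30 g), habituated the day before. Radiant heat tail-flick: infrared source aimed at the lower third of the tail at 25 ± 1 °C. Baseline 3-5 s, mean of three readings 5 min apart; 20 s cutoff. Compounds in saline with DMSO (5%), given i.p. Latencies read at 30-180 min. […] Groups of 6-8 mice.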
(In general: In hot-plate and tail-flick tests a longer latency is read as antinociception.)

Series [20] concerns the target T2, Mu-type opioid receptor. The source holds these as a separate data set.
Series [21] deals with Mus musculus. The experiment in a line: Antinociceptive activity in ip dosed Swiss CB1 mouse after 60 to 180 mins by radiant heat tail-flick method. In kind it is functional, organism-based. The essentials: as §4
A short description of series [22]: Toxicity in Swiss CB1 mouse assessed as locomotor activity at 0.5 to 5.0 mg/kg, ip after 30 to 180 mins. The class given is organism-based. The conditions noted are these: in vivo.
Series [23] can be described thus: Toxicity in Swiss CB1 mouse assessed as sedation at 0.5 to 5.0 mg/kg, ip after 30 to 180 mins. In kind it is organism-based. The settings on record: in vivo.

Calls of active or inactive are those of the source.

T2 sequence (P35372 whole entry, the tested form may be a part): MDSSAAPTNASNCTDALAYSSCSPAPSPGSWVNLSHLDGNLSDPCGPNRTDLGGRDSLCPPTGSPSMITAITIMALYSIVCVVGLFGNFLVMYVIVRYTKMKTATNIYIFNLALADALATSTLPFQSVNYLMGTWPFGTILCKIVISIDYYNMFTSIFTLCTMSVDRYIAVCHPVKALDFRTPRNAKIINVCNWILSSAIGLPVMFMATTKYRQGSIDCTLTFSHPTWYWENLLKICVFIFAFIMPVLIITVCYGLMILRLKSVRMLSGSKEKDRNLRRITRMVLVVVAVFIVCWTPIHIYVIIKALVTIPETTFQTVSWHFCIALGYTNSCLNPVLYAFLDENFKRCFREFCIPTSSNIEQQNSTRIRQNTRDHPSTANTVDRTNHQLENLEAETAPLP
T1 sequence (P41143 whole entry, the tested form may be a part): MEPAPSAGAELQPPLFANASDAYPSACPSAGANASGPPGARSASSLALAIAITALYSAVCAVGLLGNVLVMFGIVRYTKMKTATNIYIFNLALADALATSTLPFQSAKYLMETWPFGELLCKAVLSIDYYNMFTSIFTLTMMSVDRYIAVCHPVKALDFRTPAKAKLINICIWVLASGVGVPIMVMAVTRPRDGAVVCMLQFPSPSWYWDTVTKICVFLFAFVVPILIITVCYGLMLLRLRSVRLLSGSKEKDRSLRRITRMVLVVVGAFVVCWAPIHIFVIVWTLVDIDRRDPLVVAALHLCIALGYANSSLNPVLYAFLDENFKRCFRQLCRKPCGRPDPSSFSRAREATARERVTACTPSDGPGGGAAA
Mu-type opioid receptor (Rattus norvegicus, UniProt P33535), sequence (P33535 whole entry): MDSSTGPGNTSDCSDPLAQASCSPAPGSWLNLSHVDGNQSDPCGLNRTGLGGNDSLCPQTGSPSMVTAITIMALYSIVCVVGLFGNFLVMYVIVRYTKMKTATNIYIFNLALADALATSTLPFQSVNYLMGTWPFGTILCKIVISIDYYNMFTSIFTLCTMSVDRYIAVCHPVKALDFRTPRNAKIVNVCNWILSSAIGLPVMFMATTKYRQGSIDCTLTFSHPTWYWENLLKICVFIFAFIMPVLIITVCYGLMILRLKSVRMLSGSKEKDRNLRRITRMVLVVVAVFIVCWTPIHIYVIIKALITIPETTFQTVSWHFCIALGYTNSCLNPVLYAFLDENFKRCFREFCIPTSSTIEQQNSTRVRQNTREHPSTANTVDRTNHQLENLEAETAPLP
Kappa-type opioid receptor, sequence (P41144 whole entry): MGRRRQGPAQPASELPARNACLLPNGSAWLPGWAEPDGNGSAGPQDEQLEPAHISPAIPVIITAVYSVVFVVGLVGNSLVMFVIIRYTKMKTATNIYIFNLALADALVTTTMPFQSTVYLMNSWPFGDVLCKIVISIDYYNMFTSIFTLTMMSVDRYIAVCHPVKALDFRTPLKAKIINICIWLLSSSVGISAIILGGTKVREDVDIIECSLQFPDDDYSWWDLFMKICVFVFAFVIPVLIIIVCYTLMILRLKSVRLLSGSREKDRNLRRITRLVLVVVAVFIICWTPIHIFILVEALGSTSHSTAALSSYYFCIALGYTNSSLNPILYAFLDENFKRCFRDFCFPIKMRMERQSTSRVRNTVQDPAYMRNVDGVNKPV
Delta-type opioid receptor (Rattus norvegicus, UniProt P33533), sequence (P33533 whole entry): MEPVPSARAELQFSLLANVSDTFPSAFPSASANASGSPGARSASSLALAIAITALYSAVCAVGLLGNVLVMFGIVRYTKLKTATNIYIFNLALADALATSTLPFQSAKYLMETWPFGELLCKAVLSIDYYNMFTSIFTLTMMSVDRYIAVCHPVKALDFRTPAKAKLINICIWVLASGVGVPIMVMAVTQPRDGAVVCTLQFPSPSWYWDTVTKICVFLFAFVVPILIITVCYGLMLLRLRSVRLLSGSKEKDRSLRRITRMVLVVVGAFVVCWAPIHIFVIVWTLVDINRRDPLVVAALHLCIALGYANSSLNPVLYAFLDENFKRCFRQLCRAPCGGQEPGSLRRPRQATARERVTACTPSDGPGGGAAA

`C[C@H]1[C@H]2Cc3ccc(O)cc3[C@]1(C)CCN2C[C@@H](O)c1ccccc1`: the half-maximal effective concentration (EC50) in [1] was 14.5 nM; in series [5], 6.61 nM. The Ratio came out at 0.06 in [2], 0.87 in series [3] and 0.46 in series [4].
Take `CO[C@H](CN1CC[C@@]2(C)c3cc(O)ccc3C[C@@H]1[C@@H]2C)c1ccccc1`: the Ki in [6] is 0.5 nM; in series [7], 2.59 nM; in series [8], 26.5 nM. Also, the Ratio Ki came to 5.18 in [9] and 53 in [10]. Besides, the EC50 was 32.4 nM in [1], 1860 nM in series [11], 4.68 nM in series [5] and 151 nM in series [20]. Besides, the Ratio was 0.04 in series [2]; 0.11 in [12]; 0.93 in series [3]; 0.72 in series [13]; 30 in [15]; 9 in series [16]. Besides, the fold change (FC) in [14] came to 0.82. Also, the Activity result in [17] and in [18] was “Non-Toxic” in each case. In series [19], this molecule registered an ED50 of 0.6 mg/kg.
As to `C[C@H]1[C@H]2Cc3ccc(O)cc3[C@]1(C)CCN2C[C@H](O)c1ccccc1`, the 50% effective concentration (EC50) in [1] was 58.9 nM; in series [5] it was 22.4 nM. The Ratio in series [2] was found to be 0.19; in series [3] it was 0.82; in [4], 0.4.
In the case of `CO[C@@H](CN1CC[C@@]2(C)c3cc(O)ccc3C[C@@H]1[C@@H]2C)c1ccccc1`, the inhibitory constant (Ki) in series [6] came to 12.3 nM; in series [7] it was 151 nM; in series [8] it was 236 nM. For the same molecule, the figures for the Ratio Ki in series [9] and in series [10] were 12.3 and 19.2, respectively. Besides, the result in series [21] was Active. The Activity result in series [22] and in series [23] was “Non-Toxic” throughout. The molecule also gave an ED50 in series [19] of 1.8 mg/kg.
As for `COC(CN1CC[C@@]2(C)c3cc(O)ccc3C[C@@H]1[C@@H]2C)c1ccccc1` (some centres undefined), the EC50 in series [1] is 95.5 nM; in [11], 2240 nM; in [5], 12.6 nM; in series [20] it was 275 nM. Also, the Ratio in [2] came out at 0.1; in series [12] it was 0.2; in [3] it was 0.92; in [13], 0.71; in series [15] it was 10; in [16], 5. In [14], the fold change (FC) worked out at 0.57.

In general, EC50 refers to the midpoint of the concentration-response curve. A word on the Ki: it is a measure of affinity in units of concentration, obtained from inhibition or displacement. As a reminder, the ED50 is the dose at which the effect has come halfway, by size or by number of responders. High values mean weaker potency, low ones greater potency.
